High-throughput results as filed in PubChem BioAssay.
SKN-1 inh: suppressors of acrylamide-induced Pgst-4::GFP reporter in worms, primary screen, SKN-1 inhibitor project, whole organism, uHTS, GFP/RFP fluorescence ratio, strain VP596; 0.49% of 360,000 active; C. elegans VP596 Pgst-4::GFP/RFP ratio, 24 h; inhibition, % at 21.8 µM;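 active means interference check ratio from 0.5 to 1.5 plus GFP to RFP signal ratio inhibition reaching or exceeding a fixed threshold, cut at about 30% in these data, passing the limit was not always enough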
PABP1 MLLE inh: inhibitors of PABP1 MLLE–PAM2 peptide binding, primary screen, biochemical, fluorescence polarization, FITC-PAM2, GST-MLLE; inhibition, % at 20 µM; 0.36% of 360,000 active; Polyadenylate-binding protein 1 (Homo sapiens), P11940; in the data active means inhibition above about 35%, passing the limit was not always enough
Target sequence (P11940 whole entry, looked up): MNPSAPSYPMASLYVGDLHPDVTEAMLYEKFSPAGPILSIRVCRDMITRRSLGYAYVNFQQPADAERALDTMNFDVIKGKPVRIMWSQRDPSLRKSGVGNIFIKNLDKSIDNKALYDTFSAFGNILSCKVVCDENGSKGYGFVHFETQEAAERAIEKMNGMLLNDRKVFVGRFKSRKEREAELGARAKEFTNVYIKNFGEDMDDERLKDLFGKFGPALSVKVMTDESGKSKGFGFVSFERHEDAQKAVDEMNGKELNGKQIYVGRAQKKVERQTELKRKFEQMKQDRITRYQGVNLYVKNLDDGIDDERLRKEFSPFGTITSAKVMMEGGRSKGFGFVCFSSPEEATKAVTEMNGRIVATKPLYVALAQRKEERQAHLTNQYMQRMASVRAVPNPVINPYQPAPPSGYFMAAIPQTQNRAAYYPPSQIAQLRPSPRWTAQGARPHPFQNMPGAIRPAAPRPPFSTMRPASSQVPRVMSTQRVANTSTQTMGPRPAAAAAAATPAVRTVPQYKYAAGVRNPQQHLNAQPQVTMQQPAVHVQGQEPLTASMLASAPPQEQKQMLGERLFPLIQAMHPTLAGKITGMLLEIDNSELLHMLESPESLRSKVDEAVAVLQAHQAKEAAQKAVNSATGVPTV
PABP FP inh: PABP poly(A) RNA binding inhibitors, primary screen, biochemical, fluorescence polarization, uHTS. 1% of 290,000 active. Polyadenylate-binding protein 1 (Homo sapiens), P11940. calls only at 35 µM;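 further: calls also rest on retests at 20 µM and on dose response follow-up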
eIF4H FP inh: human eIF4H binding inhibitors, primary screen, translation initiation inhibitor project, biochemical, uHTS, fluorescence polarization | Eukaryotic translation initiation factor 4H (Homo sapiens), Q15056 | eIF4H fluorescence polarization binding assay | inhibition, % at 35 µM | 0.94% of 290,000 active;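 further: calls also rest on retests at 20 µM and on dose response follow-up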
MT1-MMP act inh: blockers of MT1-MMP proenzyme processing, primary screen, HT1080 RFP-PRO-GFP cells, GFP/RFP fluorescence | GFP/RFP ratio change, % at 20 µM | AID 651647, 2012 | 0.061% of 360,000 active | Matrix metalloproteinase-14 (Homo sapiens), P50281 | GFP/RFP ratio fluorescence, overnight; percent of plate control window, DMSO zero;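 active means GFP/RFP ratio change of at least 30% with cell ATP level not reduced by more than half and red fluorescence within 50% of control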
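Read-out: GFP/RFP fluorescence ratio; Test system: RFP-PRO-GFP reporter HT1080 cells; Compound dosing: single-point 20 µM compound, 1% DMSO; Times: overnight compound exposure at 37 °C.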
Of the large screens only hits and unclear results are named; the others gave an inactive call. Compounds with a hit are over-represented: about 1.8% of the library has one in this group of screens. Unless noted, how the calls were made is not given here.

Cc1cc2ccccc2n1CCNC(=O)C(C)(C)C	none
O=C(Nc1ccc2c(c1)N(S(=O)(=O)c1cccs1)CCC2)c1c(F)cccc1Cl	none (no result: PABP FP inh, eIF4H FP inh)
COc1ccc2c(c1)c(=O)oc1cc(OCC(=O)NC3CCCCC3)ccc12	eIF4H FP inh 91.1
Cc1ccc(NC(=O)CCn2c(=S)oc3ccccc32)cc1	none
CC(C)c1nnc(NC(=O)CC(C)c2ccccc2)s1 (stereo unspecified)	none
Clc1ccc(/C=N/c2c(-c3ccco3)nc3ccccn23)cc1	PABP1 MLLE inh 39, PABP FP inh active, eIF4H FP inh 128
CCOc1ccc2c(c1)-c1c(ssc1=S)C(C)(C)N2C(=O)CSC1=NCCS1	PABP1 MLLE inh 45.5
CC(C)(C)NC(=O)C1c2ccccc2OCC(=O)N1CCCN1CCOCC1 (stereo unspecified)	none (no result: PABP1 MLLE inh, PABP FP inh, eIF4H FP inh)
CCN(CC(=O)NCc1cccs1)C(=O)c1ccc(-c2cccc(C(F)(F)F)c2)o1	none (no result: PABP FP inh, eIF4H FP inh)
Cc1cccc(C(=O)NCC(=O)OCC(=O)N(C)CC(=O)Nc2ccc(F)cc2)c1	none (no result: PABP FP inh, eIF4H FP inh)
N#C/C(=C\C=C\c1ccccc1)c1nc(-c2ccc(Cl)cc2)cs1	none
CCCc1n(CC(O)COCC2CC=CCC2)c2ccccc2[n+]1C (stereo unspecified)	PABP FP inh active
Cc1nn(C)c(C(=O)NC(=S)Nc2ccc([N+](=O)[O-])cc2)c1Cl	PABP1 MLLE inh 39.9
COc1ccc(NC(=O)c2ccc(-n3cncn3)c([N+](=O)[O-])c2)cc1OC	none (no result: PABP FP inh, eIF4H FP inh)
Cc1ccc(C(=O)N/C(=C/c2ccco2)C(=O)OCN2C(=O)c3ccccc3C2=O)cc1	eIF4H FP inh 79.3
C/C=C(/C)C(=O)Nc1cccc(C2=NOC3(C2)C[C@@H](C(N)=O)N(C(=O)[C@H]2CCC(=O)N2)C3)c1 (stereo partly specified)	none
CCN(CC(=O)NCc1ccc(F)cc1)Cc1nc2cc(Cl)ccc2c(=O)[nH]1	SKN-1 inh 65
O=C(CN1C(=O)/C(=C/c2ccco2)SC1=S)Nc1ccc(C(=O)O)c(O)c1	PABP FP inh active, eIF4H FP inh 91.5
COc1ccccc1C1Nc2cccc3cccc(c23)N1	PABP FP inh inconclusive, eIF4H FP inh inconclusive
COc1ccc(S(=O)(=O)Nc2cc3c4c(oc3c3ccccc23)CCCC4=O)cc1	none
COc1ccc(S(=O)(=O)N(C)C)cc1NC(=O)COC(=O)C1CC1	none (no result: PABP FP inh, eIF4H FP inh)
CSc1nsc(NN)n1	PABP1 MLLE inh 41.7 (no result: PABP FP inh, eIF4H FP inh)
CC(=O)Nc1ccc(Nc2ccc3nonc3c2[N+](=O)[O-])cc1	none
COC(=O)CNC(c1ccccc1)c1cc(Br)ccc1NC(C)=O (stereo unspecified)	none
O=C(NCC(c1cccs1)N1CCOCC1)c1ccc(Cl)nc1 (stereo unspecified)	none (no result: PABP FP inh, eIF4H FP inh)
COc1ccc(CN2C(=O)CSCC2(C)C(=O)NCc2ccccc2)cc1 (stereo unspecified)	none (no result: PABP1 MLLE inh, PABP FP inh, eIF4H FP inh)
O=C(Nc1ccc(-n2cnnn2)cc1)C(c1ccccc1)c1ccccc1	PABP FP inh active
COc1ccccc1COC(=O)c1ccc(S(=O)(=O)N2CCOCC2)cc1	none (no result: PABP FP inh, eIF4H FP inh)
COc1ccc(N2C(=O)CC(SCCc3nc4ccccc4[nH]3)C2=O)cc1 (stereo unspecified)	PABP1 MLLE inh 40
O=C1C(Cl)=C(NCc2ccco2)C(=O)c2ccccc21	none (no result: PABP FP inh, eIF4H FP inh)
CCc1ccccc1NC(=O)CN1CCN(C(=O)C2CCN(C(=O)/C=C/c3ccccc3)CC2)CC1	none (no result: PABP FP inh, eIF4H FP inh)
CCCCCCc1cc2cc(C(N)=O)c(=N)oc2cc1O	PABP FP inh active, eIF4H FP inh 96.2 (no result: SKN-1 inh, PABP1 MLLE inh, MT1-MMP act inh)
Brc1ccc(-c2nnc(-c3ccco3)o2)cc1	SKN-1 inh 81
COc1cc(OC)cc(C(=O)NC(=S)Nc2ccc3c4c(cccc24)CC3)c1	none
N#CC(=Cc1cccs1)c1nc(-c2ccc(Cl)cc2)cs1	SKN-1 inh 62 (no result: PABP FP inh, eIF4H FP inh)
Cc1ccc(S(=O)(=O)Nc2nc3ccccc3nc2Nc2cccc(S(=O)(=O)N3CCCC3)c2)cc1	PABP1 MLLE inh 45, PABP FP inh inconclusive, eIF4H FP inh inconclusive
CC(C)C(=O)N(c1ccc2oc(=O)sc2c1)S(=O)(=O)c1cccs1	PABP1 MLLE inh 44
COc1ccc(-c2c[n+]3c(n2-c2ccccc2)CCCCC3)cc1	PABP FP inh active, eIF4H FP inh inconclusive
CCCCCC(=O)NC(NC(=S)Nc1ccc(S(N)(=O)=O)cc1)C(Cl)(Cl)Cl (stereo unspecified)	PABP FP inh active, eIF4H FP inh 61.1
O=C1CCN(S(=O)(=O)c2cc(C(F)(F)F)ccc2Cl)CC1	none (no result: PABP FP inh, eIF4H FP inh)
O=C(O)C1CC(c2cccc(Br)c2)=NO1 (stereo unspecified)	none
Cc1c(NC(=O)C(C)OC(=O)/C=C/c2ccco2)c(=O)n(-c2ccccc2)n1C (stereo unspecified)	PABP FP inh active, eIF4H FP inh 78
Cc1cccc(CSC2=NCCN2S(=O)(=O)c2ccc(F)cc2)c1	none
CCCNc1nc2ccccc2c(=O)[nH]1	none
CN(C(=O)c1cc(-c2ccccc2)on1)C1CCCCC1	none
O=C(CSc1nnc(CN2CCOCC2)n1-c1ccc(Cl)cc1)N1CCc2ccccc21	SKN-1 inh 42.4 (no result: PABP FP inh, eIF4H FP inh)
COc1ccc(NC(=S)NC(C)Cc2cccs2)cc1 (stereo unspecified)	PABP FP inh active, eIF4H FP inh 108
CCNC1=C(Cl)C(=O)c2ccccc2C1=O	SKN-1 inh 37
COC/C=C/C1=CC2=CC(=O)C(C)(OC(=O)c3cnc4ccccc4n3)C(=O)C2=CN1c1ccccc1 (stereo unspecified)	PABP FP inh active, eIF4H FP inh 62.8 (no result: SKN-1 inh, PABP1 MLLE inh, MT1-MMP act inh)
CN(C)S(=O)(=O)c1cccc(NC(=O)C(c2ccccc2)c2ccccc2)c1	none
CC1(OC(=O)C2CCCC2)C(=O)C=C2C=C(c3ccsc3)N(Cc3ccco3)C=C2C1=O (stereo unspecified)	PABP FP inh active, eIF4H FP inh 94
COCC(C)NC(=O)CSc1nc2cc(S(=O)(=O)N3CCCCC3)ccc2o1 (stereo unspecified)	none (no result: PABP FP inh, eIF4H FP inh)
Cc1c(O)nc(SCC(=O)Nc2ccc3c4c(cccc24)CC3)n(-c2ccccc2)c1=O	none
O=C(CCC1N=C2c3ccccc3N=C(SCc3ccccc3Cl)N2C1=O)NCc1ccco1 (stereo unspecified)	none
Clc1ccc(C2Nc3cccc4cccc(c34)N2)cc1Cl	PABP FP inh active, eIF4H FP inh 55.2
COc1ccc(C(=O)N/C(=C/c2ccco2)C(=O)N2CCCCCC2)cc1	PABP FP inh active
Cc1ccc(C(=O)NC(=S)NNS(=O)(=O)c2ccccc2)cc1	PABP1 MLLE inh 41
C[C@@H]1CN([C@@H](C)CO)C(=O)CCCn2nncc2CO[C@H]1CN(C)S(=O)(=O)c1cccc(C#N)c1	none (no result: PABP FP inh, eIF4H FP inh)
CC(=O)NC(=S)Nc1ccc(NC(=S)NC(=O)/C=C/c2ccco2)cc1	none (no result: PABP FP inh, eIF4H FP inh)
COC(=O)c1cccc(N2C(=O)C[C@](Sc3ccc(C)cc3)(C(=O)OC)[C@H]2c2ccccc2)c1	none (no result: PABP1 MLLE inh, PABP FP inh, eIF4H FP inh)
C=CCn1c(SCC(=O)Nc2ccc(OC)cc2)nnc1-c1cnccn1	none
CC1=NNC(=O)C1CC(=O)N/N=C/C(C)=C/c1ccccc1 (stereo unspecified)	PABP FP inh active
